Laboratory results: ChEMBL document CHEMBL4311948, “Exploring the Natural Piericidins as Anti-Renal Cell Carcinoma Agents Targeting Peroxiredoxin 1” (J Med Chem, 2019)
The source made the active and inactive calls. The rule behind the calls is not given here.

How the values were obtained:
[1] = Toxicity in Balb/c nu/nu mouse xenografted with human ACHN cells assessed as decrease in body weight at 50 mg/kg, ip administered once daily for 21 days; settings: in vivo, 504 h
ACHN [2] = assay: Cytotoxicity against human ACHN cells assessed as reduction in cell viability measured after 72 hrs by CCK8 assay; assay type: functional, cell-based
In short: (§1)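 Cells were grown in 10% FBS medium: MEM for ACHN, RPMI1640 for OS-RC-2 and 786-O, DMEM for HK-2. They were seeded at 400–800 cells/well in 384-well plates and treated with a range of compound concentrations or solvent control, with sorafenib as positive control. After 72 h, CCK-8 absorbance was read at 450 nm in triplicate, and IC50 was taken from dose-response curves.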

[3] = Toxicity in Balb/c nu/nu mouse xenografted with human ACHN cells assessed as effect on survival at 50 mg/kg, ip administered once daily for 21 days; assay type: organism-based; settings: in vivo, 504 h
In short: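 Nude mice (Balb/c nu/nu) bearing ACHN flank xenografts received sorafenib tosylate 50 mg/kg, given as a 10× stock in Cremophor EL diluted in PBS. Treatment alongside PBS control for three weeks. Survival and body weight monitored.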

786-0 = assay: Cytotoxicity against human 786-O cells assessed as reduction in cell viability measured after 72 hrs by CCK8 assay; assay type: functional, cell-based; settings: 786-0, 72 h
In short: as §1

HK-2 = assay: Cytotoxicity against human HK2 cells assessed as reduction in cell viability measured after 72 hrs by CCK8 assay; assay type: cell-based; settings: HK-2, 72 h
In short: as §1

ACHN [4] = assay: Cytotoxicity against human ACHN cells harboring shPRDX1 gene assessed as reduction in cell viability measured after 72 hrs by CCK8 assay; assay type: functional, cell-based
In short: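 Transfectants were selected with puromycin (1 μg/mL), and knockdown was confirmed by immunoblot. Viability was read by CCK-8 after 72 h of compound exposure in 384-well plates at 400–800 cells/well in MEM with 10% FBS, and IC50 was taken from dose-response curves.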

ACHN [5] = assay: Antitumor activity against human ACHN cells xenografted in Balb/c nu/nu mouse assessed as tumor weight at 50 mg/kg, ip administered once daily for 21 days measured post-last dose by caliper method (reference value: 0.55 +/- 0.13 g); assay type: functional
OS-RC-2 = assay: Cytotoxicity against human OS-RC2 cells assessed as reduction in cell viability measured after 72 hrs by CCK8 assay; assay type: functional, cell-based; settings: OS-RC-2, 72 h
In short: as §1

ACHN [6] = assay: Down regulation of HIF1A mRNA expression in human ACHN cells at 25 to 50 nM measured after 24 hrs by qRT-PCR analysis; assay type: functional, cell-based
ACHN [7] = assay: Selectivity ratio of IC50 for cytotoxicity against human ACHN cells harboring shPRDX1 gene to IC50 for Cytotoxicity against human ACHN cells; assay type: functional
ACHN [8] = assay: Antitumor activity against human ACHN cells xenografted in Balb/c nu/nu mouse assessed as tumor growth inhibition at 0.8 mg/kg, ip administered once daily for 21 days measured post-last dose by TUNEL staining-based assay; assay type: functional, organism-based
In short: (§2)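 Male athymic Balb/c nu/nu mice, four weeks old, acclimatised 1 week. 10^7 ACHN cells in 0.2 mL PBS injected into the right flank. At about 150 mm3, mice randomised into PBS control or 0.8 mg/kg groups, dosed ip daily for three weeks. Tumours measured by caliper (volume = 0.5 × L × W²) with body weight recorded. Endpoint tumour weight, sections stained by H&E and TUNEL. Tissue lysed for immunoblot.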

ACHN [9] = assay: Down regulation of LDHA mRNA expression in human ACHN cells at 25 to 50 nM measured after 24 hrs by qRT-PCR analysis; assay type: functional, cell-based
ACHN [10] = assay: Down regulation of HK2 mRNA expression in human ACHN cells at 25 to 50 nM measured after 24 hrs by qRT-PCR analysis; assay type: functional, cell-based
Mus musculus [11] = assay: Up regulation of PRDX1 expression in human ACHN cells xenografted Balb/c nu/nu mouse at 0.8 mg/kg, ip administered once daily for 21 days measured post-last dose by immunoblot analysis; assay type: functional, organism-based
In short: as §2

[12] = Toxicity in Balb/c nu/nu mouse xenografted with human ACHN cells assessed as effect on survival at 0.8 mg/kg, ip administered once daily for 21 days; assay type: organism-based; settings: in vivo, 504 h
In short: as §2

ACHN [13] = assay: Up regulation of nuclear PRDX1 expression in human ACHN cells at 25 to 50 nM measured after 24 hrs by immunoblot analysis; assay type: functional, cell-based
In short: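 ACHN cells treated 24 h with 25 or 50 nM, then nuclear and cytosolic extracts prepared. Lysis in RIPA buffer, BCA quantitation, 30–50 μg protein resolved on 10% or 12% gels. Blotted with anti-PRDX1 (1:1000) and β-actin (1:3000), band ratio PRDX1/β-actin reported as fold change. Mean ± SD.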

ACHN [14] = assay: Down regulation of ETS1 mRNA expression in human ACHN cells at 25 to 50 nM measured after 24 hrs by qRT-PCR analysis; assay type: functional, cell-based
[15] = Toxicity in Balb/c nu/nu mouse xenografted with human ACHN cells assessed as decrease in body weight at 0.8 mg/kg, ip administered once daily for 21 days; assay type: organism-based; settings: in vivo, 504 h
In short: as §2

ACHN [16] = assay: Antitumor activity against human ACHN cells xenografted in Balb/c nu/nu mouse assessed as tumor growth inhibition at 0.8 mg/kg, ip administered once daily for 21 days measured post-last dose by H and E staining-based assay; assay type: functional, organism-based
In short: as §2

ACHN [17] = assay: Antitumor activity against human ACHN cells xenografted in Balb/c nu/nu mouse assessed as tumor weight at 0.8 mg/kg, ip administered once daily for 21 days measured post-last dose by caliper method (reference value: 0.55 +/- 0.13 g); assay type: functional
In short: as §2

Peroxiredoxin-1 = target: T1, Peroxiredoxin-1 (Homo sapiens, UniProt Q06830); assay: Binding affinity to full-length human PRDX1 by surface plasmon resonance analysis
T1 sequence (Q06830 whole entry): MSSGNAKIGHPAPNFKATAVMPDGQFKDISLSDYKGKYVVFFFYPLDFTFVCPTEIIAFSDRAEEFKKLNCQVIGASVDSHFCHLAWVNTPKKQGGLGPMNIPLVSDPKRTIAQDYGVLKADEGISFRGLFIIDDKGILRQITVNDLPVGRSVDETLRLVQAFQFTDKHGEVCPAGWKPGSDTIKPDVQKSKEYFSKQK
In short: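 Full-length human PRDX1 immobilised on a CM5 chip (Biacore T100). Analyte concentration series diluted in 10 mM Hepes pH 7.4, injected over the protein surface and a protein-free reference surface in a single step.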

ACHN [18] = assay: Down regulation of EGFR mRNA expression in human ACHN cells at 25 to 50 nM measured after 24 hrs by qRT-PCR analysis; assay type: functional, cell-based
ACHN [19] = assay: Down regulation of SOD2 mRNA expression in human ACHN cells at 25 to 50 nM measured after 24 hrs by qRT-PCR analysis; assay type: functional, cell-based
Mus musculus [20] = assay: Up regulation of PRDX1 mRNA expression in human ACHN cells xenografted Balb/c nu/nu mouse at 0.8 mg/kg, ip administered once daily for 21 days measured post-last dose by qRT-PCR analysis; assay type: functional, organism-based
ACHN [21] = assay: Up regulation of PRDX1 mRNA expression in human ACHN cells at 25 to 50 nM measured after 24 hrs by qRT-PCR analysis; assay type: functional, cell-based
ACHN [22] = assay: Down regulation of MET mRNA expression in human ACHN cells at 25 to 50 nM measured after 24 hrs by qRT-PCR analysis; assay type: functional, cell-based
[23] = target: T2, Peroxiredoxin-1 (Homo sapiens) (UniProt Q06830); assay: Activation of PRDX1 in human ACHN cells assessed as reduction in reactive oxygen species level at 25 to 50 nM measured after 24 hrs by Cell-rox reagent-based flow cytometry
T2 sequence (whole entry): T1 sequence (Q06830 whole entry)
In short: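 ACHN cells grown 24 h in MEM + 10% FBS, reseeded at 2 × 10^4 cells/well and exposed to 0, 25 or 50 nM for 24 h. Harvested cells loaded with CellROX oxidative stress reagent 5 μM, 30 min at 37 °C in the dark, then read by flow cytometry. shPRDX1 line: stable knockdown selected with puromycin (1 μg/mL) before dosing. Mean ± SD.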

ACHN [24] = assay: Down regulation of SLC2A1 mRNA expression in human ACHN cells at 25 to 50 nM measured after 24 hrs by qRT-PCR analysis; assay type: functional, cell-based
[25] = target: T2, Peroxiredoxin-1 (Homo sapiens); assay: Induction of PRDX1 nuclear translocation in human ACHN cells at 25 to 50 nM measured after 24 hrs by DAPI staining-based microscopic analysis; assay type: cell-based
In short: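 ACHN cells exposed 24 h to 25 or 50 nM, fixed in 4% paraformaldehyde 10 min and permeabilised with 0.5% Triton X-100. Blocked with 10% FBS, 4 °C, 12 h. Stained with anti-PRDX1 overnight, FITC secondary 2 h RT, DAPI nuclear counterstain. Confocal imaging scored mean fluorescence intensity (n = 9).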

[26] = Homo sapiens, ACHN, 72 h, read-out: IC50

In the case of `CNC(=O)c1cc(Oc2ccc(NC(=O)Nc3ccc(Cl)c(C(F)(F)F)c3)cc2)ccn1` [SORAFENIB], the Activity [1] is reported as “Toxic”, the IC50 (ACHN [2]) is reported as 3.3 µM and the Activity [3] is reported as “Non-Toxic”. For the same molecule, the IC50 (786-0) was 13 µM, the IC50 (HK-2) was 2.6 µM and the IC50 (ACHN [4]; achn) was “Not Active”. For the same molecule, the Activity (ACHN [5]) was 0.12 g and the IC50 (OS-RC-2) was 14 µM.

In the case of `COc1nc(C/C=C(\C)C/C=C/C(C)=C/[C@@H](C)[C@@H](O[C@@H]2O[C@H](CO)[C@@H](O)[C@H](O)[C@H]2O)/C(C)=C/CO)c(C)c(O)c1OC`, the IC50 (ACHN [2]) is reported as 7.21 µM, the IC50 (786-0) is reported as greater than 100 µM and the IC50 (HK-2) is reported as greater than 100 µM. For the same molecule, the IC50 (ACHN [4]; achn) was “Not Active” and the IC50 (OS-RC-2) was greater than 100 µM.

In the case of `C/C=C(\C)[C@H](O[C@@H]1O[C@H](CO)[C@@H](O)[C@H](O)[C@H]1O)[C@H](C)/C=C(C)/C=C/C/C(C)=C/Cc1nc(OC)c(OC)c(O)c1C`, the Activity (ACHN [6]) is reported as “Active”, the “Ratio IC50” value (ACHN [7]) is reported as 4 and the TGI (ACHN [8]) is reported as “Active”. For the same molecule, the Activity (ACHN [9]) was “Active”, the Activity (ACHN [10]) was “Active” and the Activity (Mus musculus [11]) was “Active”. For the same molecule, the Activity [12] was “Non-Toxic”, the Activity (ACHN [13]) was “Active” and the IC50 (ACHN [2]) was 0.21 µM. The Activity (ACHN [14]) was “Active”, the Activity [15] was “Non-Toxic” and the IC50 (786-0) was greater than 100 µM. For the same molecule, the TGI (ACHN [16]) was “Active”, the Activity (ACHN [17]) was 0.23 g and the Kd (Peroxiredoxin-1) was 1.83 µM. The Activity (ACHN [18]) was “Active”, the IC50 (HK-2) was greater than 100 µM and the Activity (ACHN [19]) was “Active”. The IC50 (ACHN [4]; [26]) was 0.96 µM, the Activity (Mus musculus [20]) was “Active” and the Activity (ACHN [21]) was “Active”. The Activity (ACHN [22]) was “Active”, the Activity [23] was “Active” and the Activity (ACHN [24]) was “Active”. The Activity [25] was “Active” and the IC50 (OS-RC-2) was greater than 100 µM.

`C/C=C(\C)[C@H](O)[C@H](C)/C=C(C)/C=C(\C)C/C(C)=C/Cc1nc(OC)c(OC)c(O)c1C` showed an IC50 (ACHN [2]) of 14 µM, an IC50 (786-0) of 50 µM and an IC50 (HK-2) of 45 µM. It also gave an IC50 (ACHN [4]; [26]) of 68 µM and an IC50 (OS-RC-2) of 17 µM.

`COc1nc(C/C=C(\C)C/C(C)=C/C(C)=C/[C@@H](C)[C@@H](O)/C(C)=C/[C@](C)(O)[C@@H](C)O)c(C)c(O)c1OC` showed an IC50 (ACHN [2]) of 2.4 µM, an IC50 (786-0) greater than 100 µM and an IC50 (HK-2) of 44 µM. The IC50 (ACHN [4]; [26]) was 8.2 µM and the IC50 (OS-RC-2) was 5.3 µM.
